From PubChem BioAssay
Most compounds without a hit are left out; they make up all but 1.6% or so of the library.
Apaf1 inhib: human Apaf-1 inhibition. AID 489030. 330,000 tested, 0.71% active. reconstituted apoptosome caspase-3 activity, DEVD-Rh110 fluorescence. inhibition, % at 20 µM; active = inhibition of at least 40% at 20 µM;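 also: plate controls were DMSO wells for no effect and DEVD-CHO caspase inhibitor wells for full effect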
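Material: reconstituted apoptosome with Apaf-1, cytochrome c, caspase-9, procaspase-3, dATP / Buffer or medium: pH 7.5 Hepes buffer with CHAPS, BSA, DTT / Also added: cytochrome c with DEVD-Rh110 / Schedule: compound with Apaf-1, dATP, procaspase-3 30 min, then 50 min reaction, room temperature / Technique: rhodamine 110 fluorescence at Ex 480/Em 540 nm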
Neddylation inh: blocks human cullin neddylation; TR-FRET cullin neddylation, biochemical; P61081+Q13564; 360,000 tested, 0.58% active; calls only at 25 µM; in the data active = inhibition above about 36%
RAD54 inh: inhibitors of human RAD54 branch migration; Q92698; RAD54 Holliday junction branch migration, FAM/BHQ fluorescence; inhibition, % at 10.4 µM; 360,000 tested, 0.14% active; AID 602329;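 active = mean normalized replicate activity at least 40 and at least half of replicates scoring 40 or more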;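 also: 0% = median of neutral control wells and 100% = median of positive control wells; inhibitors cause a drop in the FAM fluorescence signal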
UBC13 polyUb: blocks human UBC13 polyubiquitin chain formation | TR-FRET | inhibition, % at 20 µM | 330,000 tested, 0.47% active | AID 485273; in the data active = inhibition above about 45%, passing the limit was not always enough
DNA FID counter: fluorescent intercalator displacement, NS3 helicase counter-screen; DNA fluorescent intercalator displacement, fluorescence; inhibition, % at 7.9 µM; 290,000 tested, 0.17% active; in the data active = inhibition above about 37%;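 also: 0% = vehicle and 100% = reference compound; higher means more ethidium bromide displaced from hairpin DNA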
RAD52 inh: inhibitors of human RAD52 DNA annealing | P43351 | recombinant RAD52 DNA annealing, FRET fluorescence | inhibition, % at 18.7 µM | 360,000 tested, 0.46% active;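 active = every replicate showing at least 50% inhibition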
Casp3 UBC13 ctr: caspase-3 inhibition (UBC13 counter-screen). shares compounds with UBC13 polyUb. Recombinant caspase-3, Caspase-Glo 3/7 luminescence, 60 min. 1,400 tested, 4% active. inhibition, % at 20 µM. AID 488856;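 active = mean inhibition across replicates above about 26%, limit read from the data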;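 also: plate controls were DMSO with caspase-3 for no effect and DMSO wells lacking enzyme for full effect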
UBC13 confirm: human UBC13 polyubiquitin inhibition, confirmed; inhibition, % at 10 µM; shares compounds with UBC13 polyUb; AID 488859; UBC13 polyubiquitination, TR-FRET, biochemical; 1,400 tested, 68% active; in the data active = inhibition above about 45%
Apaf-1 inh conf2: Apaf-1 inhibition, single-dose confirmed; shares compounds with Apaf1 inhib; reconstituted apoptosome, caspase-3 DEVD-Rh110 fluorescence; inhibition, % at 20 µM; 1,800 tested, 25% active;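 active = mean inhibition of at least 40% at 20 µM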;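 also: plate controls were DMSO wells for no effect and DEVD-CHO caspase inhibitor control wells for full effect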
Rh110 interf inh: interferes with Rh110 fluorescence, flagging false Apaf-1 inhibitors | shares compounds with Apaf1 inhib | Rh110 fluorescence interference, quenched caspase reaction | activation (fluorescence interference), % at 20 µM | 1,800 tested, under 10 active;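 active = signal rise of 40% or more at 20 µM, treated as a fluorescence artifact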
Apaf1 inh interf: shows fluorescence interference in the Apaf-1 inhibitor assay format; shares compounds with Apaf1 inhib; fluorescence interference counterscreen, Apaf-1 assay format; IC50, µM; 460 tested, under 10 active; AID 588538; call rule not given here
Rad54 DNA ctr: counter-screen for Rad54 inhibitors: DNA binding compounds; shares compounds with RAD54 inh; Acridine orange-DNA displacement, fluorescence polarization, 20 min; AC50, µM (doses to about 35 µM), without a hit: at the top dose activity change, negative = DNA binding; 460 tested, 8% active;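 active = signal drop giving an AC50 within twice the top valid tested concentration of each sample, actives reach about 35 µM in these data; inactive = activity opposite to expected, plus the rest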;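 also: polarization loss reports compound binding to salmon sperm DNA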
DNA binder FP: DNA binding artifact in RAD52 counter-screen | shares compounds with RAD52 inh | Salmon sperm DNA/acridine orange FP displacement | AC50, µM | 1,000 tested, 8% active | AID 652128;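 active = fitted half-maximal concentration for signal loss at or below twice the highest dose tested, in every separate run, actives reach about 64 µM in these data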
The depositor's hits bear a star; ! = a repeat was not active.

CCC(=O)N(C)C[C@@H]1Oc2cc(C3=CCCC3)ccc2S(=O)(=O)N([C@H](C)CO)C[C@H]1C was read as RAD54 inh -5 and RAD52 inh 10.
Screening Cc1ccc2nc(N(CCCN(C)C)C(=O)c3ccc(S(=O)(=O)N4CCc5ccccc5C4)cc3)sc2c1 returned Apaf1 inhib 53*, Neddylation inh inactive, RAD54 inh -5, UBC13 polyUb 78*, DNA FID counter 28, RAD52 inh 74*, Casp3 UBC13 ctr -6, UBC13 confirm 110*, Apaf-1 inh conf2 20, Rh110 interf inh 7 and DNA binder FP inactive.
C[C@@H]1CCCCO[C@H](CN(C)Cc2ccccc2)[C@@H](C)CN([C@@H](C)CO)C(=O)c2cc(NS(C)(=O)=O)ccc2O1 was read as RAD54 inh 7 and RAD52 inh -5.
Screening COc1ccc(NC(=O)Nc2ccc3c(c2)C(=O)N([C@@H](C)CO)C[C@@H](C)[C@H](CN(C)Cc2ccccc2)OCCCC[C@@H](C)O3)cc1 returned RAD54 inh 2 and RAD52 inh 40.
For CCC(C)[C@H](N)c1cn([C@@H](Cc2cc3ccccc3[nH]2)C(=O)N2CCNCC2)nn1 (stereo not given in full) the results were Apaf1 inhib -11, Neddylation inh inactive, RAD54 inh 12, UBC13 polyUb 94*, DNA FID counter 20, RAD52 inh 96*, Casp3 UBC13 ctr -5, UBC13 confirm 81* and DNA binder FP inactive.
For COc1ccc(NC(=O)c2ccc(-c3ccc(-c4noc(C)n4)cc3C)cc2)cc1N1CCN(C)CC1 the results were Apaf1 inhib 57*, Neddylation inh inactive, RAD54 inh 54*, UBC13 polyUb 78*, RAD52 inh 101*, Casp3 UBC13 ctr -4, UBC13 confirm 45, Apaf-1 inh conf2 26, Rh110 interf inh 2, Rad54 DNA ctr 3% and DNA binder FP inactive.
Screening OCCN1CCN(c2ncnc3sc(-c4ccccc4)cc23)CC1 returned Apaf1 inhib 11, Neddylation inh inactive, RAD54 inh inconclusive, UBC13 polyUb -12, DNA FID counter 6, RAD52 inh 42 and Rad54 DNA ctr -21%.
For C#CCOCCOCCOCCNc1nc(N2CCN(C(=O)CCCCCCCCCCNC(=O)[C@H](CCCCN)n3cc(CCO)nn3)CC2)nc(N2CCN(C(=O)CCCCCCCCCCNC(=O)[C@H](CCCCN)n3cc(CCO)nn3)CC2)n1 the results were Apaf1 inhib 64*, Neddylation inh inactive, RAD54 inh 50*, UBC13 polyUb 117*, Casp3 UBC13 ctr 3, UBC13 confirm 125*, Apaf-1 inh conf2 46*, Rh110 interf inh 1 and Apaf1 inh interf >100.
C[C@H](CO)N1C[C@H](C)[C@@H](CN(C)C(=O)Cc2ccccc2)Oc2ncc(C#Cc3ccccc3F)cc2C1=O was read as RAD54 inh 1 and RAD52 inh 17.
For Cc1ccc(-c2[nH]c3cc(C(=O)NCCCn4ccnc4)ccc3c(=O)c2O)cc1 the results were Apaf1 inhib 6, Neddylation inh inactive, RAD54 inh 9, UBC13 polyUb 46*, RAD52 inh 80*, Casp3 UBC13 ctr -2, UBC13 confirm 43 and DNA binder FP inactive.
`CN(C)CC#Cc1ccc([C@@H]2[C@@H](CO)N3CCCCN(CC4CCOCC4)C[C@@H]23)cc1` gave RAD54 inh -12 and RAD52 inh 2.
Screening Cc1cc2c(=Cc3ccc(N(C)C)cc3)c3ccccc3n2[n+]1C returned Neddylation inh inactive and RAD52 inh -65.
Screening C[C@@H]1CN([C@@H](C)CO)S(=O)(=O)c2ccc(-c3ccccc3)cc2O[C@H]1CN(C)Cc1cccnc1 returned RAD54 inh 1.
`C#CCOCCOCCOCCNc1nc(N2CCN(C(=O)[C@H](CCCCN)n3cc(CN)nn3)CC2)nc(N2CCN(C(=O)[C@H](CCCN=C(N)N)n3cc(C(N)[C@H](C)CC)nn3)CC2)n1` (stereo not given in full) gave Apaf1 inhib 35, Neddylation inh inactive, RAD54 inh -17, UBC13 polyUb 92*, RAD52 inh 77*, Casp3 UBC13 ctr 2, UBC13 confirm 103* and DNA binder FP inconclusive.
For CCN1/C(=C/C=C/c2sc3ccccc3[n+]2CC)Sc2ccccc21 the results were Apaf1 inhib 90*, Neddylation inh inactive, RAD54 inh inconclusive, UBC13 polyUb 2, Apaf-1 inh conf2 51*, Rh110 interf inh 16 and Apaf1 inh interf >100.
Screening CC(C)CCNC(=O)CN(Cc1ccco1)C(=O)c1snc(C(N)=O)c1N returned Apaf1 inhib -8, Neddylation inh inactive, RAD54 inh -1, UBC13 polyUb 26, DNA FID counter -9 and RAD52 inh 8.
CCc1ccc(OCCNc2cc(N3CCNC(C)C3)ccc2[N+](=O)[O-])cc1 (stereo not given) was read as Apaf1 inhib 75*, Neddylation inh inactive, RAD54 inh 4, UBC13 polyUb 68*, RAD52 inh 11, Casp3 UBC13 ctr -4, UBC13 confirm 55* and DNA binder FP inactive.
For Cc1cc(C)c2nc(NCCCNC(=S)NCCCN(C)C)c(C#N)cc2c1 the results were Apaf1 inhib 9, UBC13 polyUb 50*, DNA FID counter 21, RAD52 inh 94*, Casp3 UBC13 ctr 5, UBC13 confirm 42 and DNA binder FP inactive.
For CCCNC(=O)C[C@H]1CC[C@@H]2[C@@H](COc3ccc(NC(=O)Nc4c(C)noc4C)cc3C(=O)N2C)O1 the results were RAD54 inh 0 and RAD52 inh 13.
